Active and inactive are the calls of the source. The calls are words filed in the database; no cut-off is given here.
Experiments:
RAW264.7 [1] = assay: Inhibition of LPS-induced IL6 production in mouse RAW264.7 cells at 10 uM preincubated for 30 mins prior to LPS challenge measured after 24 hrs by ELISA; assay type: functional
Method in brief: (§1)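 RAW 264.7 cells (ATCC) were grown in DMEM with 10% FBS and penicillin/streptomycin at 37 °C, 5% CO2. Cells were seeded at 400,000/well and incubated for 24 h, pretreated with compound for 30 min, then given 0.5 µg/mL LPS for 24 h. Medium TNF-α or IL-6 was measured by ELISA and normalized to total protein of viable cell pellets.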

RAW264.7 [2] = assay: Inhibition of LPS-induced TNF-alpha production in mouse RAW264.7 cells at 10 uM preincubated for 30 mins prior to LPS challenge measured after 24 hrs by ELISA; assay type: functional; method in brief: as §1
Mus musculus [3] = assay: Antiinflammatory activity in LPS-induced C57BL/6 mouse sepsis model assessed as inhibition of neutrophils infiltration in lung by measuring MPO activity at 10 mg/kg, iv administered 15 mins prior to LPS challenge measured after 6 hrs in presence of O-dianisidine dihydrochloride relative to control; assay type: functional, organism-based
Method in brief: (§2)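 Mice were given 10 mg/kg iv 15 min before 20 mg/kg LPS or without LPS; saline served as control, and animals were killed 6 h later. Lung supernatants were incubated with 0.01% H2O2 and O-dianisidine dihydrochloride 0.167 mg/mL for 30 min, with absorbance change at 460 nm. One unit degrades 1 µmol peroxide/min at 37 °C; values are expressed as units/g lung.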

Mus musculus [4] = assay: Decrease in MPO activity in C57BL/6 mouse lung at 10 mg/kg, iv after 6 hrs in presence of O-dianisidine dihydrochloride relative to control; assay type: ADME, organism-based; conditions: in vivo; method in brief: as §2
Mus musculus [5] = assay: Antiinflammatory activity in LPS-induced C57BL/6 mouse sepsis model assessed as reduction in airspace inflammation in lung at 10 mg/kg, iv administered 15 mins prior to LPS challenge measured after 6 hrs by hematoxylin and eosin staining; assay type: functional, organism-based
Method in brief: (§3)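 Male C57BL/6 mice (18-22 g), randomized into groups. Compound at 10 mg/kg was given by tail-vein injection 15 min before LPS 20 mg/kg; controls received saline. Animals were sacrificed 6 h after LPS. Lung was fixed in 4% paraformaldehyde, paraffin-embedded, cut at 5 µm and H&E stained. A pathologist, blinded, scored alveolar congestion, hemorrhage, neutrophil infiltration and alveolar wall thickness/hyaline membrane.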

Mus musculus [6] = assay: Antiinflammatory activity in LPS-induced C57BL/6 mouse sepsis model assessed as decrease in pulmonary lobule structural changes at 10 mg/kg, iv administered 15 mins prior to LPS challenge measured after 6 hrs by hematoxylin and eosin staining; assay type: functional, organism-based; method in brief: as §3
Mus musculus [7] = assay: Antiinflammatory activity in LPS-induced C57BL/6 mouse sepsis model assessed as inhibition of macrophage infiltration in lung at 10 mg/kg, iv administered 15 mins prior to LPS challenge measured after 6 hrs by F4/80 and hematoxylin-staining based microscopy; assay type: functional, organism-based
Method in brief: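 C57BL/6 males were dosed with 10 mg/kg iv (tail vein) 15 min before 20 mg/kg LPS and sacrificed 6 h later. Paraffin lung sections had antigen retrieval by pressure cooker in 10 mM citrate pH 6.5, then H2O2, 5% BSA block, anti-F4/80 overnight at 4 °C, HRP secondary, DAB and hematoxylin counterstain. The % F4/80-positive cells was counted in 10 random 200× fields per section.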

Mus musculus [8] = assay: Downregulation of TNF-alpha mRNA level in lung of LPS-induced C57BL/6 mouse sepsis model at 10 mg/kg, iv administered 15 mins prior to LPS challenge measured after 6 hrs by RT-qPCR analysis; assay type: functional, organism-based
Method in brief: (§4)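 Male C57BL/6 mice were given 10 mg/kg by tail-vein injection 15 min before 20 mg/kg LPS and killed after 6 h; lungs were harvested. RNA was extracted with TRIZOL and quantified by real-time quantitative PCR as relative mRNA amount.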

Mus musculus [9] = assay: Downregulation of IL-6 mRNA level in lung of LPS-induced C57BL/6 mouse sepsis model at 10 mg/kg, iv administered 15 mins prior to LPS challenge measured after 6 hrs by RT-qPCR analysis; assay type: functional, organism-based; method in brief: as §4
Mus musculus [10] = assay: Downregulation of IL-12 mRNA level in lung of LPS-induced C57BL/6 mouse sepsis model at 10 mg/kg, iv administered 15 mins prior to LPS challenge measured after 6 hrs by RT-qPCR analysis; assay type: functional, organism-based; method in brief: as §4
Mus musculus [11] = assay: Downregulation of IL-33 mRNA level in lung of LPS-induced C57BL/6 mouse sepsis model at 10 mg/kg, iv administered 15 mins prior to LPS challenge measured after 6 hrs by RT-qPCR analysis; assay type: functional, organism-based; method in brief: as §4
Mus musculus [12] = assay: Downregulation of IL-1beta mRNA level in lung of LPS-induced C57BL/6 mouse sepsis model at 10 mg/kg, iv administered 15 mins prior to LPS challenge measured after 6 hrs by RT-qPCR analysis; assay type: functional, organism-based; method in brief: as §4
Mus musculus [13] = assay: Downregulation of COX2 mRNA level in lung of LPS-induced C57BL/6 mouse sepsis model at 10 mg/kg, iv administered 15 mins prior to LPS challenge measured after 6 hrs by RT-qPCR analysis; assay type: functional, organism-based; method in brief: as §4
RAW264.7 [14] = assay: Inhibition of LPS-induced IL6 production in mouse RAW264.7 cells preincubated for 30 mins prior to LPS challenge measured after 24 hrs by ELISA; assay type: functional, cell-based; conditions: Mus musculus, RAW264.7; read-out: IC50; method in brief: as §1
RAW264.7 [15] = assay: Inhibition of LPS-induced TNF-alpha production in mouse RAW264.7 cells preincubated for 30 mins prior to LPS challenge measured after 24 hrs by ELISA; assay type: functional, cell-based; conditions: Mus musculus, RAW264.7; read-out: IC50; method in brief: as §1
Mus musculus [16] = organism: Mus musculus; assay: Acute toxicity in C57BL/6 mouse liver by hematoxylin and eosin staining-based histopathologiacal analysis; assay type: organism-based; conditions: in vivo
Mus musculus [17] = organism: Mus musculus; assay: Acute toxicity in C57BL/6 mouse kidney by hematoxylin and eosin staining-based histopathologiacal analysis; assay type: organism-based; conditions: in vivo
Mus musculus [18] = organism: Mus musculus; assay: Acute toxicity in C57BL/6 mouse heart by hematoxylin and eosin staining-based histopathologiacal analysis; assay type: organism-based; conditions: in vivo
Mus musculus [19] = assay: Toxicity in C57BL/6 mouse assessed as change in body weight at 20 mg/kg, iv administered for 7 days measured every 24 hrs of compound dosing relative to control; assay type: organism-based; conditions: in vivo
Mus musculus [20] = assay: Antiinflammatory activity in LPS-induced C57BL/6 mouse sepsis model assessed as suppression of TNF-alpha release in serum at 10 mg/kg, iv administered 15 mins prior to LPS challenge measured after 6 hrs relative to control; assay type: functional, organism-based
Method in brief: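 Male C57BL/6 mice, 18-22 g, were injected via tail vein with 10 mg/kg 15 min before 20 mg/kg LPS; controls received saline. Blood was taken with a heparinized syringe 6 h after LPS under anesthesia. Serum TNF-α was measured by ELISA (pg/mL).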

Compound	inhibition at 10 µM (RAW264.7 [1])	inhibition at 10 µM (RAW264.7 [2])	inhibition (Mus musculus [3])	Activity (Mus musculus [4])	Activity (Mus musculus [5])	Activity (Mus musculus [6])	inhibition (Mus musculus [7])	Activity (Mus musculus [8])	Activity (Mus musculus [9])	Activity (Mus musculus [10])	Activity (Mus musculus [11])	Activity (Mus musculus [12])	Activity (Mus musculus [13])	IC50 (RAW264.7 [14])	IC50 (RAW264.7 [15])	Activity (Mus musculus [16])	Activity (Mus musculus [17])	Activity (Mus musculus [18])	Activity (Mus musculus [19])	Activity (Mus musculus [20])
CCCn1c(-c2c[nH]c3ncccc23)nc2ccc(N3CCN(C)CC3)nc21	69.5%	67.3%	Active	Non-toxic	Active	Active	Active	Active	Active	Active	Active	inactive	inactive							
CN1CCN(c2ccc(NC(=O)c3cc4cc(NC(=O)c5ccco5)ccc4n3Cc3ccc(C(F)(F)F)cc3)cc2)CC1			Active	Non-toxic	Active	Active	Active	Active	Active	Active	Active	Active	Active	2900 nM	2660 nM	Non-toxic	Non-toxic	Non-toxic	Non-toxic	Active
CN1CCN(c2ccc(NC(=O)c3cc4cc(NC(=O)N(C)C)ccc4n3Cc3ccc(C(F)(F)F)cc3)cc2)CC1			Active	Non-toxic	Active	Active	Active	Active	Active	Active	Active	Active	Active	1240 nM	2670 nM	Non-toxic	Non-toxic	Non-toxic	Non-toxic	Active
